Reference: ChEMBL document CHEMBL3286109, “Structure-activity relationship studies of indole-based compounds as small molecule HIV-1 fusion inhibitors targeting glycoprotein 41” (J Med Chem, 2014)

Experiments:
[1] = Binding affinity to HIV1 Envelope glycoprotein gp41 Fe(env2.0)3 using C18FL as probe by fluorescence assay; parameters: species or system Human immunodeficiency virus 1
[2] = Cytotoxicity against human MAGI-CCR5 cells assessed as inhibition of cell viability by MTS assay; format: cell-based; details: read-out: TC50 (the source's name)
[3] = tested on: Human immunodeficiency virus 1; assay: Antiviral activity against HIV-1 3B infected in human MAGI-CCR5 cells assessed as inhibition of viral replication after 48 hrs by chemiluminescence assay; format: functional, organism-based; details: Human immunodeficiency virus 1, 3B, MAGI-CCR5, 48 h
[4] = Inhibition of HIV1 HXB2 gp41-mediated cell-cell fusion between viral envelope-expressing human HL2/3 cells to human TZM-bl cells by luciferase reporter assay; format: cell-based; details: Human immunodeficiency virus 1, HXB2, TZM-bl
[5] = Cytotoxicity against human TZM-bl cells assessed as inhibition of cell viability by resazurin assay; details: read-out: TC50 (the source's name)
[6] = Retardation factor of the compound using 40% EtOAc/hexanes as solvent system by silca gel chromatography; format: physicochemical
[7] = tested on: Human immunodeficiency virus 1; assay: Antiviral activity against HIV-1 Ba-L infected in human MAGI-CCR5 cells assessed as inhibition of viral replication after 48 hrs by chemiluminescence assay; format: functional, organism-based; details: Human immunodeficiency virus 1, Ba-L, MAGI-CCR5, 48 h
[8] = Therapeutic index, ratio of TC50 for human PBMC to EC50 for HIV-1 92BR014 subtype B infected in human PBMC; details: read-out: TI
Method in brief: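 Human PBMC from screened donors were Ficoll-purified, stimulated with 4 μg/mL phytohemagglutinin, and kept in 20 U/mL IL-2. Cells from two donors were pooled at 5 × 10^4 cells/well and given nine serial compound dilutions in triplicate, then HIV-1 at a final MOI of about 0.1. TC50 was measured in parallel cultures by MTS viability. TI = TC50/EC50.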

[9] = Therapeutic index, ratio of TC50 for human PBMC to EC50 for HIV-1 92UG001 subtype D infected in human PBMC; details: read-out: TI
[10] = Retardation factor of the compound using 50% EtOAc/hexanes as solvent system by silca gel chromatography; format: physicochemical
[11] = Therapeutic index, ratio of TC50 for human PBMC to EC50 for HIV-1 01CM0005BBY subtype CRF02_AG infected in human PBMC; details: read-out: TI
[12] = tested on: Human immunodeficiency virus 1; assay: Antiviral activity against HIV-1 92BR014 subtype B infected in human PBMC assessed as reverse transcriptase activity after 6 days by microtiter plate-based assay; format: functional, organism-based; details: Human immunodeficiency virus 1, 92BR014 subtype B, 144 h
Method in brief: (§1)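 PBMCs from screened donors, Ficoll-purified, stimulated with 4 μg/mL phytohemagglutinin, kept in 20 U/mL IL-2; cells from two donors pooled, 5 × 10^4 cells/well.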

[13] = tested on: Human immunodeficiency virus 1; assay: Antiviral activity against HIV-1 01CM0005BBY subtype CRF02_AG infected in human PBMC assessed as reverse transcriptase activity after 6 days by microtiter plate-based assay; format: functional, organism-based; details: Human immunodeficiency virus 1, 01CM0005BBY subtype CRF02_AG, 144 h; method in brief: as §1
[14] = tested on: Human immunodeficiency virus 1; assay: Antiviral activity against HIV-1 Ba-L subtype B infected in human PBMC assessed as reverse transcriptase activity after 6 days by microtiter plate-based assay; format: functional, organism-based; details: Human immunodeficiency virus 1, Ba-L subtype B, 144 h; method in brief: as §1
[15] = tested on: Human immunodeficiency virus 1; assay: Antiviral activity against HIV-1 00UG_D26830M4 subtype D infected in human PBMC assessed as reverse transcriptase activity after 6 days by microtiter plate-based assay; format: functional, organism-based; details: Human immunodeficiency virus 1, 00UG_D26830M4 subtype D, 144 h; method in brief: as §1
[16] = Therapeutic index, ratio of TC50 for human PBMC to EC50 for HIV-1 91DJ263 subtype CRF02_AG infected in human PBMC; details: read-out: TI
[17] = tested on: Human immunodeficiency virus 1; assay: Antiviral activity against HIV-1 02CM0015BBY subtype CRF02_AG infected in human PBMC assessed as reverse transcriptase activity after 6 days by microtiter plate-based assay; format: functional, organism-based; details: Human immunodeficiency virus 1, 02CM0015BBY subtype CRF02_AG, 144 h; method in brief: as §1
[18] = tested on: Human immunodeficiency virus 1; assay: Antiviral activity against HIV-1 91DJ263 subtype CRF02_AG infected in human PBMC assessed as reverse transcriptase activity after 6 days by microtiter plate-based assay; format: functional, organism-based; details: Human immunodeficiency virus 1, 91DJ263 subtype CRF02_AG, 144 h; method in brief: as §1
[19] = Therapeutic index, ratio of TC50 for human PBMC to EC50 for HIV-1 00UG_D26830M4 subtype D infected in human PBMC; details: read-out: TI
[20] = tested on: Human immunodeficiency virus 1; assay: Antiviral activity against HIV-1 92UG001 subtype D infected in human PBMC assessed as reverse transcriptase activity after 6 days by microtiter plate-based assay; format: functional, organism-based; details: Human immunodeficiency virus 1, 92UG001 subtype D, 144 h; method in brief: as §1
[21] = Therapeutic index, ratio of TC50 for human PBMC to EC50 for HIV-1 Ba-L subtype B infected in human PBMC; details: read-out: TI
[22] = Cytotoxicity against human PBMC assessed as inhibition of cell viability by MTS assay; format: cell-based; details: read-out: TC50 (the source's name)
[23] = Therapeutic index, ratio of TC50 for human PBMC to EC50 for HIV-1 02CM0015BBY subtype CRF02_AG infected in human PBMC; details: read-out: TI

Molecule	Ki [1]	CC50 [2]	EC50 [3]	EC50 [4]	CC50 [5]	EC50 [7]	selectivity ratio [9]	selectivity ratio [11]	EC50 [12]	EC90 [12]	EC90 [13]	EC50 [14]	EC90 [14]	EC50 [15]	EC90 [15]	selectivity ratio [16]	EC50 [17]	EC90 [17]	EC50 [18]	EC90 [18]	other results
O=C(O)c1cccc(Cn2ccc3ccc(-c4ccc5cc[nH]c5c4)cc32)c1	2700 nM	> 50000 nM	47000 nM	15000 nM	> 100000 nM	60000 nM	–	–	–	–	–	–	–	–	–	–	–	–	–	–	Rf [6]: 0.13
CCOC(=O)c1cccc(Cn2ccc3ccc(-c4ccc5ccn(Cc6cccc(C(=O)O)c6)c5c4)cc32)c1	1000 nM	43000 nM	500 nM	700 nM	> 50000 nM	300 nM	> 141	> 147	430 nM	1230 nM	550 nM	410 nM	590 nM	390 nM	570 nM	> 141	370 nM	560 nM	350 nM	580 nM	selectivity ratio [8]: > 116; Rf [10]: 0.48; EC50 [13]: 340 nM; selectivity ratio [19]: > 128; EC50 [20]: 350 nM; EC90 [20]: 1000 nM; selectivity ratio [21]: > 121; CC50 [22]: > 50000 nM; selectivity ratio [23]: > 137
enfuvirtide	–	–	–	–	–	–	> 36	> 110	> 2000 nM	> 2000 nM	55.8 nM	7.55 nM	23.6 nM	108 nM	195 nM	> 16.6	16.9 nM	43.4 nM	120 nM	206 nM	selectivity ratio [19]: > 18.6; EC90 [20]: 71.3 nM; selectivity ratio [21]: > 265; CC50 [22]: > 2000 nM; selectivity ratio [23]: > 118
COC(=O)c1cccc(Cn2ccc3ccc(-c4ccc5ccn(Cc6cccc(C(=O)O)c6)c5c4)cc32)c1	600 nM	15000 nM	200 nM	200 nM	53000 nM	200 nM	29.1	39.3	460 nM	1430 nM	540 nM	360 nM	630 nM	350 nM	580 nM	29.7	240 nM	520 nM	390 nM	920 nM	selectivity ratio [8]: 25.3; EC50 [13]: 290 nM; selectivity ratio [19]: 33.3; EC50 [20]: 400 nM; EC90 [20]: 990 nM; selectivity ratio [21]: 32.2; CC50 [22]: 11600 nM; Rf [6]: 0.13; selectivity ratio [23]: 47.8
